From ChEMBL document CHEMBL1130101, “A virtual screening approach applied to the search for trypanothione reductase inhibitors” (J Med Chem, 1997)

Columns and labels:
[1] = target: Trypanothione reductase (Trypanosoma cruzi) (UniProt P28593); experiment: Natural log of the value in (uM) of inhibition constant was tested against Trypanothione Reductase
[2] = target: Trypanothione reductase (Trypanosoma cruzi) (UniProt P28593); experiment: Percent Inhibition of trypanothione reductase activity at 28.5 uM concentration
Method in brief: (§1)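 TR-catalysed reduction of trypanothione disulfide; the reaction rate was measured without inhibitor (r0) and with inhibitor (rinh). Percent inhibition = (r0 − rinh)/r0 × 100. Measured percentages carry an error of about 10%.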

[3] = target: Trypanothione reductase (Trypanosoma cruzi) (UniProt P28593); experiment: Percent Inhibition of trypanothione reductase activity at 5.7 uM concentration; method in brief: as §1
[4] = target: Trypanothione reductase (Trypanosoma cruzi) (UniProt P28593); experiment: Percent Inhibition of trypanothione reductase activity at 57 uM concentration; method in brief: as §1

Sequence of Trypanothione reductase (Trypanosoma cruzi) (P28593 whole entry, looked up): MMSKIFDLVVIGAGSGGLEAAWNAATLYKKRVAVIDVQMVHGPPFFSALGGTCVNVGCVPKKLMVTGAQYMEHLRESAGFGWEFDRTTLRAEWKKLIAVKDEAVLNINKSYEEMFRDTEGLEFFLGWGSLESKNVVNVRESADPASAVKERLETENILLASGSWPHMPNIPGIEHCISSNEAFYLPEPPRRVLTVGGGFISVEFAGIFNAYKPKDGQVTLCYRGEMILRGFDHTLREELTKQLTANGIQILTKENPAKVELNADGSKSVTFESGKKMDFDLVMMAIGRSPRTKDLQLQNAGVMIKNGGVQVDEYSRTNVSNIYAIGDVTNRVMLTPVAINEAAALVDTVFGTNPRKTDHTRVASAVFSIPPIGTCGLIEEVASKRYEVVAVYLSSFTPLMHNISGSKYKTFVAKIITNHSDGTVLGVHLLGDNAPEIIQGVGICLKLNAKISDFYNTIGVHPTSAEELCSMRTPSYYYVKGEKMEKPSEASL

Structure (SMILES) | Natural log of inhibition constant (Ki in uM) [1] | inhibition [2] | inhibition [3] | inhibition [4]
NCCCCNCCCNC(=O)CCc1ccc(O)c(O)c1 | 4.68 |  |  | 
Cc1cc(-c2ccccc2)nnc1NCCN1CCOCC1 |  | 16% | 18% | 12%
NCCCNCCCCNCCCNC(=O)CCc1ccc(O)c(O)c1 | 4.44 |  |  | 
NCCCNCCCNC1=C(c2c[nH]c3ccccc23)C(=O)NC1=O | 0.91 |  |  | 
Clc1ccc(Sc2ccccc2)c(NCCCN2CCCC2)c1 | 3.78 |  |  | 
CN1CCN(CCNc2cc(Cl)ccc2Sc2ccc(Cl)cc2)CC1 | 3.85 |  |  | 
CCN(CC)CCNc1cc(Cl)ccc1Sc1ccccc1 | 6.21 |  |  | 
Fc1ccc(C(CCCN2CCNCC2)c2ccc(F)cc2)cc1 |  | 9% | 0% | 18%
CN1CCN(CCCCNc2ccccc2Sc2cccc(NCCCCCNc3cccc(Sc4ccccc4NCCCCN4CCN(C)CC4)c3)c2)CC1 | 1 |  |  | 
Clc1ccc(Sc2ccccc2NCCN2CCCC2)cc1 | 5.08 |  |  | 
Clc1ccc(Sc2ccccc2)c(NCCCN2CCCCC2)c1 | 3.95 |  |  | 
CN1CCN(CCCNc2cc(Cl)ccc2Sc2ccc(Cl)cc2)CC1 | 4.04 |  |  | 
CN(C)CCCC(CN)(c1ccccc1)c1ccccc1 |  | 9% | 0% | 36%
COc1ccc(/C=C/C(=O)N2CCCN(CCCCN)C2)cc1 | 5.01 |  |  | 
Clc1ccc(C(c2ccccc2)N2CCNCC2)cc1 (stereo not drawn) |  | 30% | 0% | 40%
Cc1ccc(Sc2ccc(F)cc2)c(NCCCN2CCN(C)CC2)c1 | 5.35 |  |  | 
CN(C)CCNc1cc(Cl)ccc1Sc1ccc(Cl)cc1 | 3.91 |  |  | 
CN1CCN(CCNc2cc(Cl)ccc2Sc2ccccc2)CC1 | 3.68 |  |  | 
CN1CCN(CCNc2ccccc2Sc2ccc(Cl)cc2)CC1 | 4.38 |  |  | 
CC(=O)c1ccc(Sc2ccc(Cl)cc2NCCCN2CCN(C)CC2)cc1 | 2.94 |  |  | 
NCCN(CCN)CCCNc1cc(Cl)ccc1Sc1ccccc1 | 1.5 |  |  | 
COc1ccc(/C=C/C(=O)NCCCCN2CCCN(C(=O)/C=C/c3ccc(OC)cc3)C2)cc1 | 5.01 |  |  | 
CN1CCN(CCCNc2cc(Cl)ccc2Sc2ccccc2)CC1 | 3.3 |  |  | 
CNCCC=C1c2ccccc2CCc2ccccc21 |  | 0% | 0% | 25%
Cc1ccc(Sc2ccc(C)cc2NCCCN2CCN(C)CC2)cc1 | 4.38 |  |  | 
Cc1ccc(Sc2ccccc2NCCCN2CCN(C)CC2)cc1 | 4.17 |  |  | 

Structure (SMILES) | Natural log of inhibition constant (Ki in uM) [1] | inhibition [2] | inhibition [3] | inhibition [4]
CCN(CC)CCCNc1cc(Cl)ccc1Sc1ccccc1 | 3.74 |  |  | 
O=C(/C=C/c1ccc(O)c(O)c1)NCCCNCCCCNCCCNC(=O)/C=C/c1ccc(O)c(O)c1 | 2.77 |  |  | 
COc1cc(CC2NCCc3c2[nH]c2ccccc32)ccc1O (stereo not drawn) |  | 13% | 0% | 27%
Clc1ccc(Sc2ccc(Cl)cc2NCCCN2CCCCC2)cc1 | 4.09 |  |  | 
NCc1ccccc1Sc1ccccc1CO |  | 0% | 0% | 31%
NCCNCCCNc1cc(Cl)ccc1Sc1ccccc1 | 3 |  |  | 
NCCC1CCN(Cc2ccccc2)CC1 |  | 0% | 0% | 0%
c1ccc(Sc2ccccc2NCCCN2CCCC2)cc1 | 4.73 |  |  | 
CN(C)CCNc1ccccc1Sc1ccc(Cl)cc1 | 4.38 |  |  | 
CN1CCN(CCCNc2cc(Cl)ccc2Sc2ccc(F)cc2)CC1 | 4.74 |  |  | 
Clc1ccc(Sc2ccc(Cl)cc2NCCCN2CCCC2)cc1 | 4.06 |  |  | 
Clc1ccc(Sc2ccccc2)c(NCCN2CCCCC2)c1 | 6.55 |  |  | 
CCC(C)(C)c1ccc(OCCCCN)c(C(C)(C)CC)c1 |  | 0% | 0% | 0%
CN1CCN(CCCNc2cc(Cl)ccc2Sc2cc(Cl)ccc2Cl)CC1 | 3.4 |  |  | 
COc1ccc(CCC(=O)NCCCNCCCCN)cc1 | 5.82 |  |  | 
N#Cc1ccc(C2NCCc3c2[nH]c2ccccc32)cc1 (stereo not drawn) |  | 0% | 0% | 0%
CN(C)CCNc1cc(Cl)ccc1Sc1ccccc1 | 4.38 |  |  | 
C[C@@H]1CN(CCCn2c3ccccc3c3ccccc32)C[C@H](C)N1 |  | 15% | 10% | 23%
CN(C)c1ccc(C(c2ccc(N(C)C)cc2)c2ccc(N(C)C)cc2)cc1 | 1.6 |  |  | 
NCCc1ccc(Oc2ccccc2)cc1 |  | 0% | 0% | 0%
COc1ccc(/C=C/C(=O)NCCCNCCCCN)cc1 | 5.6 |  |  | 
Clc1ccc(Sc2ccc(Cl)cc2NCCN2CCCCC2)cc1 | 6.9 |  |  | 
Cc1ccc(Sc2ccc(Cl)cc2NCCCN2CCN(C)CC2)cc1 | 3.33 |  |  | 
Clc1ccc(Sc2ccccc2)c(NCCN2CCCC2)c1 | 4.34 |  |  | 
O=C(CCc1ccc(O)c(O)c1)NCCCCNCCCNC(=O)CCc1ccc(O)c(O)c1 | 2.01 |  |  | 
Cc1cccc(C)c1OCC(O)CN1CCNCC1 (stereo not drawn) |  | 0% | 0% | 7%
